In the assay the target is Hexokinase-4 (Homo sapiens) (UniProt P35557). Kind of assay: hGlck enzyme activity off-target inhibitors – biochemical, recombinant hGlck, counter-screen for TbHK1 inhibitor project (AID 492951). The conditions noted are these: G6PDH-coupled NADH absorbance 340 nm, at 10 µM. Summed up:
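Test system: purified recombinant human glucokinase (HK4) with G6PDH coupling enzyme / Reagent: 20 mM glucose as reaction starter, plus 1 mM ATP / Timing: 10 min room-temperature compound-enzyme preincubation before glucose addition / Measured by: A340 of NADH / Repeats: three replicates per compound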
(The purpose of a counterscreen is to sort out artefacts and off-target activity.)

Molecules are shown by their SMILES. Calls of active or inactive are those of the source.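 The calls were made as follows: active = inhibition above 10%; inactive = the rest.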

The values below come from PubChem BioAssay AID492951 (Molecular Libraries Program, Specialized Chemistry Center, …, 2010).

Chain of Hexokinase-4 (Homo sapiens) (P35557 whole entry, looked up): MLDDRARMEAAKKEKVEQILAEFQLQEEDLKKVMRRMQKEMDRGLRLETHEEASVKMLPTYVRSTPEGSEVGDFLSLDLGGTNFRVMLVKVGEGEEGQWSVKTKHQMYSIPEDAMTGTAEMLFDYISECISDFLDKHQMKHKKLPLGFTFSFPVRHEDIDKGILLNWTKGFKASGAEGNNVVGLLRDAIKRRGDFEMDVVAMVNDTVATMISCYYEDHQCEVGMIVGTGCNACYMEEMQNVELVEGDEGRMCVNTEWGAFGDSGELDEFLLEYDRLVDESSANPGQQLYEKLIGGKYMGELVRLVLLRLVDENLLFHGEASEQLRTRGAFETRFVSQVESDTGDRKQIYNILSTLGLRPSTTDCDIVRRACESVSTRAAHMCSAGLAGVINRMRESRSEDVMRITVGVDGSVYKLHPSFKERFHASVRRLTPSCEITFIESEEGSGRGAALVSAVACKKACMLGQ

On to `O=C1CCN(C(=O)Nc2cc(Cl)ccc2C(=O)O)CC1`, for which the result was inactive.

As for `O=c1ccsn1-c1ccccc1`, the result was inactive.
